# Experimental data taken from ChEMBL document CHEMBL1147539, “Synthesis and biological evaluation of novel, selective, nonsteroidal glucocorticoid receptor antagonists” (Bioorg Med Chem Lett, 2004).
# Tests used:
# Glucocorticoid receptor [1] = biological target: T1, Glucocorticoid receptor (Homo sapiens, UniProt P04150); test: Displacement of [3H]dexamethasone from human Glucocorticoid receptor (GR); Value ranges from 1273-2947 nM
# T1 sequence (P04150 whole entry): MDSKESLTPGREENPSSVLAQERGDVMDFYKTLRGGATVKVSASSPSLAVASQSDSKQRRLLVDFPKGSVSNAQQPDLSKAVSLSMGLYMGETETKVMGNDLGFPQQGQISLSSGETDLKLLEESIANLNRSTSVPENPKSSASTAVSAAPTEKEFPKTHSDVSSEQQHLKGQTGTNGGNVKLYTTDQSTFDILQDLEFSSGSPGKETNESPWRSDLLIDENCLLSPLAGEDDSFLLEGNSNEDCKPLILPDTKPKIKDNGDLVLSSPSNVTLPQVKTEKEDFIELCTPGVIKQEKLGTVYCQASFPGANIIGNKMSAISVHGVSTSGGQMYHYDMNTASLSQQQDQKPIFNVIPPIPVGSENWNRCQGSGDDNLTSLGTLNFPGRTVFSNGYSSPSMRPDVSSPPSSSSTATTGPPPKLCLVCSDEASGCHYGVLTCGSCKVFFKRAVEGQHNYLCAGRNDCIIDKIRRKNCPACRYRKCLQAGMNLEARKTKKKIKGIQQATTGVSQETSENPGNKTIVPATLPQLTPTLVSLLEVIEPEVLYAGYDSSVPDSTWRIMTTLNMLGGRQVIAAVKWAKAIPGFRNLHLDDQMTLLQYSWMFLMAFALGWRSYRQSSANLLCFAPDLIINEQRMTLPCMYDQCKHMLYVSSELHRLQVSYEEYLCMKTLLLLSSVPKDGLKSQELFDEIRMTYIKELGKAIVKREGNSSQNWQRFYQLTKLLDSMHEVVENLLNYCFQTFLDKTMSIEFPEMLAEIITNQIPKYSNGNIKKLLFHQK
# How it was run: (§1)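 Binding to human GR; IC50 reported as the geometric mean of two experiments (three for some values), each run in duplicate, with the range of the experiments given.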
# Glucocorticoid receptor [2] = biological target: T1, Glucocorticoid receptor; test: Effect on human Glucocorticoid receptor (GR) in a whole cell assay to measure functional cellular GR-antagonism (GRAF)
# Glucocorticoid receptor [3] = biological target: T1, Glucocorticoid receptor; test: Displacement of [3H]dexamethasone from human Glucocorticoid receptor (GR); Value ranges from 949-1169 nM; how it was run: as §1
# Glucocorticoid receptor [4] = biological target: T1, Glucocorticoid receptor
# Glucocorticoid receptor [5] = biological target: T1, Glucocorticoid receptor; test: Displacement of [3H]dexamethasone from human Glucocorticoid receptor (GR); Value ranges from 681-974 nM; how it was run: as §1
# Glucocorticoid receptor [6] = biological target: T1, Glucocorticoid receptor; remark: listed apart in the source
# Glucocorticoid receptor [7] = biological target: T1, Glucocorticoid receptor; test: Displacement of [3H]dexamethasone from human Glucocorticoid receptor (GR); Value ranges from 379-840 nM; how it was run: as §1
# Glucocorticoid receptor [8] = biological target: T1, Glucocorticoid receptor; test: Displacement of [3H]dexamethasone from human Glucocorticoid receptor (GR); Value ranges from 559-1423 nM; how it was run: as §1
# Glucocorticoid receptor [9] = biological target: T1, Glucocorticoid receptor; test: Effect on functional cellular GR-antagonism (GRAF) in human Glucocorticoid receptor (GR) expressing cells
# How it was run: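 Whole-cell functional GR antagonism measured in a genetically engineered mammalian cell line expressing GR; IC50 determined from 12-concentration compound curves.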
# [10] = biological target: T2, Mineralocorticoid receptor (Homo sapiens, UniProt P08235); test: Displacement of [3H]aldosterone from human Mineralocorticoid receptor
# T2 sequence (P08235 whole entry): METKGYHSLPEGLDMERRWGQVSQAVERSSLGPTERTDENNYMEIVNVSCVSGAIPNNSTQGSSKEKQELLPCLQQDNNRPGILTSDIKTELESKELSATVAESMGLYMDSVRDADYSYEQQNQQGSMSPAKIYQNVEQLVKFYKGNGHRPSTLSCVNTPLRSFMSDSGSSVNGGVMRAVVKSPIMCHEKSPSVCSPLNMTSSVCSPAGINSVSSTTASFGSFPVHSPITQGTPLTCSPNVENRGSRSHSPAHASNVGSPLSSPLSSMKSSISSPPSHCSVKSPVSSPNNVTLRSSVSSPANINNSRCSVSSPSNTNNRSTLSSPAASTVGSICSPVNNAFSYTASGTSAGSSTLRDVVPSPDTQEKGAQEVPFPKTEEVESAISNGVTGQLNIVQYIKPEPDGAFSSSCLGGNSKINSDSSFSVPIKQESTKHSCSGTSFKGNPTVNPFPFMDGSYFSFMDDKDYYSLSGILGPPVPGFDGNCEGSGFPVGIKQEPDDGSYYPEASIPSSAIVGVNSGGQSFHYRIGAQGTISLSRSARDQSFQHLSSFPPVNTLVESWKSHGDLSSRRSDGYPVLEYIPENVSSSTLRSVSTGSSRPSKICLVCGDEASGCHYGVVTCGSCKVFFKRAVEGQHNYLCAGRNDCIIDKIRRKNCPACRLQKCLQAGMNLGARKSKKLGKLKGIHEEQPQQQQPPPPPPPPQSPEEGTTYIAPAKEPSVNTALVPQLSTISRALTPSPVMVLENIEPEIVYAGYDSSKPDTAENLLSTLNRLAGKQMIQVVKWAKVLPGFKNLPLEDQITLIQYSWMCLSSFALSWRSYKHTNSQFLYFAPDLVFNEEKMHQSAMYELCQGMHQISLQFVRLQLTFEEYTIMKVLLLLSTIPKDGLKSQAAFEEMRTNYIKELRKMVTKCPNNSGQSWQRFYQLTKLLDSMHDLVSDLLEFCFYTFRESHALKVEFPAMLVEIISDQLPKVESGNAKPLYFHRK
# How it was run: (§2)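 Human steroid receptor (PR, MR, AR, ERα) binding measured by radioligand displacement, with IC50s determined in duplicate. Values without a range come from a single experiment, and values with a range are geometric means of repeat experiments.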
# Androgen receptor = biological target: T3, Androgen receptor (Homo sapiens, UniProt P10275); test: Displacement of [3H]mibolerone from human Androgen receptor
# T3 sequence (P10275 whole entry): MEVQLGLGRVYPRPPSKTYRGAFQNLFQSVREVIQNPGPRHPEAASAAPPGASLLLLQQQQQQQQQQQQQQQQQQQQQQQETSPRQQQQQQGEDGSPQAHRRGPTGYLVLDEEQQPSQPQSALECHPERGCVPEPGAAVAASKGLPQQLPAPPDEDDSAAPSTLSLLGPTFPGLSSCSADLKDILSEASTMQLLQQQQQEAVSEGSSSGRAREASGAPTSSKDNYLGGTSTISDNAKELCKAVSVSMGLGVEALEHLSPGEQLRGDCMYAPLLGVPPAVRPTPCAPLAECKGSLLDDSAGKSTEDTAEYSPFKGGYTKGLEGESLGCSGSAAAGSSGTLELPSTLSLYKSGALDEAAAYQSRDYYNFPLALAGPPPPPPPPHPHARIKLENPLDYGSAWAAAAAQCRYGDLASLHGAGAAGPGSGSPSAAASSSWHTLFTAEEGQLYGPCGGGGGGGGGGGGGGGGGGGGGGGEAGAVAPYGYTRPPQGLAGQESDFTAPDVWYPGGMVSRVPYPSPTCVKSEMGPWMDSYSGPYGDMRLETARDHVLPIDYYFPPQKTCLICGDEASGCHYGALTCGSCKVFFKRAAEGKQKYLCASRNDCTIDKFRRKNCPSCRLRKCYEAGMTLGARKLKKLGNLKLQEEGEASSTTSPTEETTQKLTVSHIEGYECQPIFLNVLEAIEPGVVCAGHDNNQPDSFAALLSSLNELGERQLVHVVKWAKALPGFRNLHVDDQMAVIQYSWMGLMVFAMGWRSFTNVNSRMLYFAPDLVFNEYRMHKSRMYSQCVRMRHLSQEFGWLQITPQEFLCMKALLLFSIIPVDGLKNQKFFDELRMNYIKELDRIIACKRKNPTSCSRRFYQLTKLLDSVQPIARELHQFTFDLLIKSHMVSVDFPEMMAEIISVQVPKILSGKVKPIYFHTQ
# Estrogen receptor = biological target: T4, Estrogen receptor (Homo sapiens, UniProt P03372); test: Displacement of [3H]estradiol from human estrogen receptor alpha; how it was run: as §2
# T4 sequence (P03372 whole entry): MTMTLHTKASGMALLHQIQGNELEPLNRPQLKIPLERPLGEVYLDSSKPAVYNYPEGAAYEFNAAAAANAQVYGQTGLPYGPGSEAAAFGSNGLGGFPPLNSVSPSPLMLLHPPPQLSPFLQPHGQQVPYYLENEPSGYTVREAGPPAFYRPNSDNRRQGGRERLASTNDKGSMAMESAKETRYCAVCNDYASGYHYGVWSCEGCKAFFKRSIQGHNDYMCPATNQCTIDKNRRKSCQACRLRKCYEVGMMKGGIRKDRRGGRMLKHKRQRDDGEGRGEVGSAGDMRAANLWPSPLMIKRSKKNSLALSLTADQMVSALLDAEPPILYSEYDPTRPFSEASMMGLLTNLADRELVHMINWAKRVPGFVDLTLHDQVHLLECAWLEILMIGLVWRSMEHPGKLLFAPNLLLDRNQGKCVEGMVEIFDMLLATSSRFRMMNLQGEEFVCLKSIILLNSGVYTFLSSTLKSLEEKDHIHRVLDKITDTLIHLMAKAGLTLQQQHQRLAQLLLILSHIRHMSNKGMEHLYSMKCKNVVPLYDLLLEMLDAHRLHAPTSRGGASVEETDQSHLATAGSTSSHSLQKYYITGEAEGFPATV
# Glucocorticoid receptor [11] = biological target: T1, Glucocorticoid receptor; test: Displacement of [3H]dexamethasone from human Glucocorticoid receptor (GR); Value ranges from 3-3 nM
# Glucocorticoid receptor [12] = biological target: T1, Glucocorticoid receptor; test: Displacement of [3H]dexamethasone from human Glucocorticoid receptor (GR); Value ranges from 9-12 nM
# Glucocorticoid receptor [13] = biological target: T1, Glucocorticoid receptor; test: Displacement of [3H]dexamethasone from human Glucocorticoid receptor (GR); Value ranges from 26-67 nM; how it was run: as §1
# Glucocorticoid receptor [14] = biological target: T1, Glucocorticoid receptor; test: Displacement of [3H]dexamethasone from human Glucocorticoid receptor (GR); Value ranges from 150-220 nM; how it was run: as §1
# Glucocorticoid receptor [15] = biological target: T1, Glucocorticoid receptor; test: Displacement of [3H]dexamethasone from human Glucocorticoid receptor (GR); Value ranges from 106-131 nM
# Glucocorticoid receptor [16] = biological target: T1, Glucocorticoid receptor; remark: listed apart in the source
# Glucocorticoid receptor [17] = biological target: T1, Glucocorticoid receptor; test: Displacement of [3H]dexamethasone from human Glucocorticoid receptor (GR); Value ranges from 28-34 nM
# Glucocorticoid receptor [18] = biological target: T1, Glucocorticoid receptor; test: Displacement of [3H]dexamethasone from human Glucocorticoid receptor (GR); Value ranges from 215-217 nM; how it was run: as §1
# Glucocorticoid receptor [19] = biological target: T1, Glucocorticoid receptor; test: Displacement of [3H]dexamethasone from human Glucocorticoid receptor (GR); Value ranges from 44-53 nM
# Glucocorticoid receptor [20] = biological target: T1, Glucocorticoid receptor; test: Displacement of [3H]dexamethasone from human Glucocorticoid receptor (GR); Value ranges from 2-2 nM
# Glucocorticoid receptor [21] = biological target: T1, Glucocorticoid receptor; test: Displacement of [3H]dexamethasone from human Glucocorticoid receptor (GR); Value ranges from 39-94 nM
compound,measurement,setting,value
COc1cccc2c1-c1ccc(N)cc1C(c1ccccc1)O2 (stereo not drawn),IC50,Glucocorticoid receptor [1],1.94 µM
same,IC50,Glucocorticoid receptor [2],2.02 µM
COc1cccc2c1-c1ccc(N(C)S(C)(=O)=O)cc1C(c1ccccc1)O2 (stereo not drawn),IC50,Glucocorticoid receptor [2],0.21 µM
same,IC50,Glucocorticoid receptor [3],1.05 µM
COc1cccc2c1-c1ccc(NCc3ccccc3)cc1C(c1ccccc1)O2 (stereo not drawn),IC50,Glucocorticoid receptor [4],0.91 µM
same,IC50,Glucocorticoid receptor [2],0.402 µM
COc1ccccc1C1Oc2cccc(OC)c2-c2ccc(NS(C)(=O)=O)cc21 (stereo not drawn),IC50,Glucocorticoid receptor [5],0.812 µM
same,IC50,Glucocorticoid receptor [2],0.665 µM
CCOc1ccc(CC2Oc3cccc(OC)c3-c3ccc(NS(C)(=O)=O)cc32)cc1 (stereo not drawn),IC50,Glucocorticoid receptor [6],0.548 µM
CCNc1ccc2c(c1)C(c1ccccc1)Oc1cccc(OC)c1-2 (stereo not drawn),IC50,Glucocorticoid receptor [7],0.564 µM
same,IC50,Glucocorticoid receptor [2],0.382 µM
CS(=O)(=O)Nc1ccc2c(c1)C(c1ccccc1)Oc1cccc(O)c1-2 (stereo not drawn),IC50,Glucocorticoid receptor [8],0.892 µM
same,IC50,Glucocorticoid receptor [9],1.81 µM
COc1cccc2c1-c1ccc(NS(C)(=O)=O)cc1C(c1cccc(Cl)c1)O2 (stereo not drawn),IC50,[10],2.15 µM
same,IC50,Androgen receptor,> 10 µM
same,IC50,Estrogen receptor,> 10 µM
same,IC50,Glucocorticoid receptor [2],0.147 µM
same,IC50,Glucocorticoid receptor [11],0.003 µM
COc1cccc2c1-c1ccc(NS(C)(=O)=O)cc1C(c1ccc(Cl)cc1)O2 (stereo not drawn),IC50,Glucocorticoid receptor [12],0.01 µM
same,IC50,Glucocorticoid receptor [2],0.129 µM
COc1cccc2c1-c1ccc(NS(=O)(=O)N(C)C)cc1C(c1ccccc1)O2 (stereo not drawn),IC50,Glucocorticoid receptor [2],0.121 µM
same,IC50,Glucocorticoid receptor [13],0.041 µM
CS(=O)(=O)Nc1ccc2c(c1)C(c1ccccc1)Oc1cccc(CO)c1-2 (stereo not drawn),IC50,Glucocorticoid receptor [14],0.18 µM
COc1cccc2c1-c1ccc(NC(C)=O)cc1C(c1ccccc1)O2 (stereo not drawn),IC50,Glucocorticoid receptor [15],0.117 µM
same,IC50,Glucocorticoid receptor [2],0.069 µM
CS(=O)(=O)Nc1ccc2c(c1)C(c1ccccc1)Oc1cccc(-c3cccs3)c1-2 (stereo not drawn),IC50,Glucocorticoid receptor [16],0.656 µM
CCOC(=O)c1cccc(C2Oc3cccc(OC)c3-c3ccc(NS(C)(=O)=O)cc32)c1 (stereo not drawn),IC50,Glucocorticoid receptor [17],0.031 µM
same,IC50,Glucocorticoid receptor [2],0.296 µM
COc1cccc2c1-c1ccc(NS(C)(=O)=O)cc1C(c1cccc(O)c1)O2 (stereo not drawn),IC50,Glucocorticoid receptor [18],0.216 µM
COc1cccc2c1-c1ccc(NS(C)(=O)=O)cc1C(c1cccc(Oc3ccccc3)c1)O2 (stereo not drawn),IC50,Glucocorticoid receptor [19],0.048 µM
same,IC50,Glucocorticoid receptor [2],0.434 µM
CS(=O)(=O)Nc1ccc2c(c1)C(c1ccccc1)Oc1cccc(OC(F)F)c1-2 (stereo not drawn),IC50,[10],0.162 µM
same,IC50,Androgen receptor,8.73 µM
same,IC50,Estrogen receptor,> 10 µM
same,IC50,Glucocorticoid receptor [2],0.057 µM
same,IC50,Glucocorticoid receptor [20],0.002 µM
CCOC(=O)c1ccc(C2Oc3cccc(OC)c3-c3ccc(NS(C)(=O)=O)cc32)cc1 (stereo not drawn),IC50,Glucocorticoid receptor [2],0.388 µM
same,IC50,Glucocorticoid receptor [21],0.061 µM
